According to ChEMBL document CHEMBL1139206, “Evaluation of nitrate-substituted pseudocholine esters of aspirin as potential nitro-aspirins” (Bioorg Med Chem Lett, 2007):

What was measured:
[1] = species: Homo sapiens; test: Stability in human plasma assessed as hydrolysis half life
[2] = tested on: Plasma; test: Stability in human plasma assessed as aspirin production at pH 7.4; format: ADME, cell-free
Method in brief: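 Test ester incubated in dilute (10%) buffered human plasma, pH 7.4, 37 °C. Products (parent ester, deacetylated salicylate ester, aspirin, salicylic acid) were followed over time by RP-HPLC with PDA detection; salicylate esters read at 296 nm. Disappearance fitted to pseudo-first-order kinetics, half-life = 0.693/k_obs. Aspirin yield expressed on a molar basis.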

Compound | half-life [1] [min] | Activity [2] [%]
CC(=O)Oc1ccccc1C(=O)OCCO[N+](=O)[O-] | 1.6 | < 0.5
CC(=O)Oc1ccccc1C(=O)OC(C)CO[N+](=O)[O-] (configuration not stated) | 1.47 | < 0.5
CC(=O)Oc1ccccc1C(=O)OCCN(C)CCO[N+](=O)[O-] | 0.35 | < 0.5
CCN(CCOC(=O)c1ccccc1OC(C)=O)CCO[N+](=O)[O-] | 1.05 | < 0.5
CCCN(CCOC(=O)c1ccccc1OC(C)=O)CCO[N+](=O)[O-] | 0.65 | 9.2
CC(=O)Oc1ccccc1C(=O)OCCCO[N+](=O)[O-] | 2.23 | < 0.5

Second part, the compound after the results:

half-life [1] [min] | Activity [2] [%] | Compound
1.17 | < 0.5 | CC(=O)Oc1ccccc1C(=O)OCC(=O)N(C)CCO[N+](=O)[O-]
1.03 | < 0.5 | CCN(CCO[N+](=O)[O-])C(=O)COC(=O)c1ccccc1OC(C)=O
1.15 | < 0.5 | CCCN(CCO[N+](=O)[O-])C(=O)COC(=O)c1ccccc1OC(C)=O
6.12 | < 0.5 | CC(=O)Oc1ccccc1C(=O)OCC(=O)N(CCO[N+](=O)[O-])CC[N+](=O)[O-]
1.12 | < 0.5 | CC(=O)Oc1ccccc1C(=O)OCCN(CCO[N+](=O)[O-])CCO[N+](=O)[O-]
